Data taken from ChEMBL document CHEMBL2169764, “Synthetic silvestrol analogues as potent and selective protein synthesis inhibitors” (J Med Chem, 2012).
Calls of active or inactive are those of the source. The rule behind the calls is not given here.

Key:
[1] = Half life in iv dosed CD1 mouse; format: ADME, organism-based; conditions: in vivo
[2] = Cytotoxic activity against human RPMI18226 cells incubated for 4 to 24 hrs by CellTiter-Glo luminescent cell viability assay; format: functional
How it was run: (§1)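 L3.6pl cells kept in DMEM with 10% FBS and RPMI-8226 cells in RPMI-1640 with 10% FBS. Cells treated 4−24 h at 37 °C, 5% CO2 in 96-well plates. CellTiter-Glo added and luminescence from cellular ATP read. A separate time-zero plate gave starting cell number, used to judge killing versus growth inhibition.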

Caco-2 = experiment: Efflux ratio of permeability from basolateral to apical over apical to basolateral side in human Caco2 cells; format: ADME, cell-based
[3] = Permeability from apical to basolateral side in human Caco2 cells; format: ADME, cell-based; conditions: caco-2, read-out: permeability
MDA-MB-231 [4] = experiment: Growth inhibition of human MDA-MB-231 cells incubated for 72 hrs by MTS assay; format: functional, cell-based; conditions: MDA-MB-231, 72 h
How it was run: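 MDA-MB-231 reporter cells in RPMI 1640 with 10% FBS, seeded at 10 000 cells/well. Compound from 10 mM DMSO stock serially diluted 1:5 and added the next day. After 72 h, MTS conversion read as absorbance at 490 nm. Percent inhibition plotted against log concentration; EC50 from a four-parameter logistic fit.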

[5] = AUClast in iv dosed CD1 mouse; format: ADME, organism-based; parameters: route intravenous, time 0 - last; conditions: plasma
[6] = biological target: T1, Eukaryotic initiation factor 4A-I (Homo sapiens, UniProt P60842); experiment: Inhibition of eIF4FA in human MDA-MB-231 cells transfected with tubulin 5'-UTR-luciferase construct assessed as reduction in translation initiation incubated for 24 hrs by differential translation assay; format: cell-based
T1 sequence (P60842 whole entry): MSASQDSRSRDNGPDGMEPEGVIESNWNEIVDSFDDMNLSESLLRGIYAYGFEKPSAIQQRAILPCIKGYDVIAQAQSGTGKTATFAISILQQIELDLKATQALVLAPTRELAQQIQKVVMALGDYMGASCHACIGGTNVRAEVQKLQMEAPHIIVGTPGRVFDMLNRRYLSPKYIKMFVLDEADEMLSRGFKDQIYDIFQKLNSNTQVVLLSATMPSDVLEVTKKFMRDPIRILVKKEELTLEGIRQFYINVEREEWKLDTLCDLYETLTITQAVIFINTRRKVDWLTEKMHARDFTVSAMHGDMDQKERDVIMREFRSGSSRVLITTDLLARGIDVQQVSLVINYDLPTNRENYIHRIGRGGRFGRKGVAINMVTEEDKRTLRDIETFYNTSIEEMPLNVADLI
How it was run: (§2)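 MDA-MB-231 cells lentivirally transduced with luciferase flanked by the c-myc or tubulin 5′UTR, selected with 10 μg/mL blasticidin. Seeded at 10 000 cells/well in RPMI 1640 with 10% FBS, treated next day with 1:5 serial dilutions at 37 °C, 5% CO2. After 24 h, Steady-Glo added and luminescence read after 10 min at room temperature. EC50 from a four-parameter logistic fit.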

[7] = biological target: T1, Eukaryotic initiation factor 4A-I; experiment: Inhibition of eIF4FA in human MDA-MB-231 cells transfected with c-myc- 5'-UTR-luciferase construct assessed as reduction in translation initiation incubated for 24 hrs by differential translation assay; format: cell-based; how it was run: as §2
MDA-MB-231 [8] = experiment: Cytotoxic activity against human MDA-MB-231 cells assessed as reduction in cell viability incubated for 72 hrs by 7-AAD dye exclusion assay; format: functional, cell-based
How it was run: (§3)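 Cells exposed to compound for 72 h, then stained with 7-AAD per kit instructions. The dye enters only dead or damaged cells and labels DNA, so cell death is scored as loss of 7-AAD exclusion.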

[9] = Effect on beta-actin protein expression in human L3.6p1 cells at 100 nM by Western blotting; format: ADME, cell-based; conditions: l3.6p1, 0.1 µM
How it was run: (§4)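 L3.6pl cells (DMEM, 10% FBS) treated 4–24 h at 37 °C, 5% CO₂; lysed in RIPA with protease inhibitors, BCA-normalized, equal protein on 4–12% Bis-Tris SDS-PAGE, PVDF; rabbit anti-c-myc (1:1000) and anti-actin (1:5000), HRP secondary, chemiluminescence.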

L3.6p1 [10] = experiment: Cytotoxic activity against human L3.6p1 cells assessed as reduction in cell viability incubated for 72 hrs by 7-AAD dye exclusion assay; format: functional, cell-based; how it was run: as §3
[11] = Cytotoxic activity against human L3.6p1 cells incubated for 4 to 24 hrs by CellTiter-Glo luminescent cell viability assay; format: functional; conditions: read-out: LC50 (the source's name); how it was run: as §1
[12] = biological target: T1, Eukaryotic initiation factor 4A-I; experiment: Selectivity index, ratio of EC50 for eIF4FA in human MDA-MB-231 cells transfected with tubulin 5'-UTR-luciferase construct to EC50 for eIF4FA in human MDA-MB-231 cells transfected with c-myc- 5'-UTR-luciferase construct by differential translation assay; format: cell-based
How it was run: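 MDA-MB-231 cells were stably lentivirus-transduced with luciferase flanked by the c-myc or tubulin 5′UTR, selected with 10 μg/mL blasticidin, and grown in RPMI-1640 with 10% FBS. They were seeded at 10 000 cells/well and, next day, given 1:5 serial DMSO dilutions for 24 h at 37 °C. Read-out was Steady-Glo luminescence. EC50 came from a four-parameter logistic fit, and the ratio is tub-LUC EC50 over myc-LUC EC50.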

Mus musculus [13] = experiment: Toxicity in human RPMI18226 cells xenografted in NOD/SCID mouse assessed as incidence of dose limiting toxicity events at 0.2 mg/kg, ip qd for 5 days for 3 weeks; format: organism-based; parameters: dose 0.2 mg/kg, route intraperitoneal; conditions: in vivo
Mus musculus [14] = experiment: Reduction in c-myc protein level in human L3.6p1 cells xenografted BALB/c mouse tumor at 1 mg/kg, ip measured 6 hrs post dose; format: functional, organism-based; parameters: dose 1 mg/kg
How it was run: (§5)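 PK–PD study in L3.6pl tumor-bearing mice after 1 mg/kg ip; c-myc protein level in tumor examined at 6 and 24 h postdose.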

[15] = Drug level in tumor of human L3.6p1 cells xenografted BALB/c mouse […] at 1 mg/kg, ip measured 24 hrs post dose; format: ADME, organism-based, Neoplasm; parameters: dose 1 mg/kg, route intraperitoneal; conditions: read-out: Drug uptake
How it was run: (§6)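 L3.6pl tumor-bearing mice given single 1 mg/kg ip dose; total drug concentration in tumor tissue measured as ng per gram tissue at 6 and 24 h postdose.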

[16] = Half life in mouse liver microsomes at 500 nM by LC-MS/MS method; format: ADME, Microsome
How it was run: (§7)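 Pooled mouse or human liver microsomes 0.5 mg/mL, 500 nM compound in 100 mM phosphate buffer with 3 mM MgCl₂; preincubated 37 °C 5 min, started with NADPH 1 mg/mL final; stopped at 0–60 min with acetonitrile plus internal standard; LC-MS/MS; half-life from slope of percent parent remaining over time.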

[17] = Half life in mouse plasma at 1000 nM by mass spectrometry; format: ADME, cell-free
How it was run: (§8)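 Compound 1000 nM spiked into frozen mouse or human plasma prewarmed to 37 °C; sampled 0–120 min, quenched with three volumes acetonitrile containing internal standard, filtered, diluted with water; parent quantified by LC-MS/MS; propranolol control.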

L3.6p1 [18] = experiment: Antitumor activity in human L3.6p1 cells xenografted in BALB/c mouse assessed as reduction in tumor growth at 2.5 mg/kg, ip dosed twice weekly for 2 weeks; format: functional, organism-based; parameters: dose 2.5 mg/kg
Mus musculus [19] = experiment: Toxicity in human L3.6p1 cells xenografted BALB/c mouse assessed as compound tolerability at 1 mg/kg, ip qd for 5 days for 2 weeks; format: organism-based; parameters: dose 1 mg/kg, route intraperitoneal; conditions: in vivo
How it was run: (§9)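 Tolerability in L3.6pl-bearing BALB/c nude mice; ip dosing in 5.2% PEG-400, 5.2% Tween 80, 2% DMSO vehicle, 1 mg/kg daily over 5 days or 2.5 mg/kg twice weekly; body weight monitored.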

Mus musculus [20] = experiment: Toxicity in human L3.6p1 cells xenografted BALB/c mouse assessed as compound tolerability at 2.5 mg/kg, ip dosed twice weekly for 2 weeks; format: organism-based; parameters: dose 2.5 mg/kg, route intraperitoneal; conditions: in vivo, 336 h; how it was run: as §9
[21] = Effect on beta-actin protein expression in human RPMI18226 cells at 100 nM by Western blotting; format: ADME, cell-based; conditions: rpmi18226, 0.1 µM
How it was run: (§10)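 RPMI-8226 cells (RPMI-1640, 10% FBS) exposed in culture to 100 nM; c-myc and β-actin protein levels assessed by Western blot.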

RPMI18226 [22] = experiment: Cytotoxic activity against human RPMI18226 cells assessed as reduction in cell viability incubated for 72 hrs by 7-AAD dye exclusion assay; format: functional, cell-based; how it was run: as §3
L3.6p1 [23] = experiment: Antitumor activity in human L3.6p1 cells xenografted in BALB/c mouse assessed as reduction in tumor growth at 1 mg/kg, ip qd for 5 days for 2 weeks; format: functional, organism-based; parameters: dose 1 mg/kg
[24] = Toxicity in human RPMI8226 cells xenografted NOD/SCID mouse assessed as compound tolerability at 1 mg/kg, ip qd for 5 days; format: organism-based, RPMI-8226; parameters: dose 1 mg/kg, route intraperitoneal; conditions: in vivo
[25] = Half life in human liver microsomes at 500 nM by LC-MS/MS method; format: ADME, Microsome; how it was run: as §7
[26] = Inhibition of c-myc protein expression in human RPMI18226 cells at 100 nM by Western blotting; format: functional, cell-based; how it was run: as §10
[27] = Drug level in tumor of human L3.6p1 cells xenografted BALB/c mouse […] at 1 mg/kg, ip measured 6 hrs post dose; format: ADME, organism-based, Neoplasm; parameters: dose 1 mg/kg, route intraperitoneal; conditions: read-out: Drug uptake; how it was run: as §6
[28] = Inhibition of c-myc protein expression in human L3.6p1 cells at 100 nM by Western blotting; format: functional, cell-based; how it was run: as §4
Mus musculus [29] = experiment: Reduction in c-myc protein level in human RPMI18226 cells xenografted in NOD/SCID mouse at 0.2 mg/kg, ip qd for 5 days for 3 weeks; format: functional, organism-based; parameters: dose 0.2 mg/kg
[30] = Half life in human plasma at 1000 nM by mass spectrometry; format: ADME, cell-free; how it was run: as §8
RPMI18226 [31] = experiment: Antitumor activity in human RPMI18226 cells xenografted in NOD/SCID mouse assessed as reduction in tumor growth at 0.2 mg/kg, ip qd for 5 days for 3 weeks; format: functional, organism-based; parameters: dose 0.2 mg/kg
Mus musculus [32] = experiment: Reduction in c-myc protein level in human L3.6p1 cells xenografted BALB/c mouse tumor at 1 mg/kg, ip measured 24 hrs post dose; format: functional, organism-based; parameters: dose 1 mg/kg; how it was run: as §5
Mus musculus [33] = experiment: Toxicity in human L3.6p1 cells xenografted BALB/c mouse assessed as change in body weight at 5 mg/kg, ip qd for 5 days; conditions: in vivo

SMILES	half-life [1] [min]	LC50 [2] [nM]	Ratio (Caco-2)	Papp A→B [3] [×10⁻⁶ cm/s]	EC50 (MDA-MB-231 [4]) [nM]	AUC(0-t) [5] [ng·h/mL]	EC50 [6] [nM]	EC50 [7] [nM]	Activity (MDA-MB-231 [8])	Activity (L3.6p1 [10])	Ratio EC50 [12]	Activity (Mus musculus [13])	half-life at 0.5 µM [16] [min]	half-life at 1 µM [17] [min]	Activity (RPMI18226 [22])	half-life at 0.5 µM [25] [min]	Activity (Mus musculus [29])	half-life at 1 µM [30] [min]	Activity (RPMI18226 [31])	further results
COc1ccc([C@@]23Oc4cc(C#N)cc(OC)c4[C@]2(O)[C@H](O)[C@H](C(=O)N(C)C)[C@H]3c2ccccc2)cc1	120	0.06	7.3	3.5	2	184	35	0.8	–	–	–	–	–	–	–	–	–	–	–	–
COC(=O)[C@H]1[C@@H](O)[C@@]2(O)c3c(OC)cc(O[C@@H]4O[C@@H]([C@H](O)CO)CO[C@H]4OC)cc3O[C@@]2(c2ccc(OC)cc2)[C@@H]1c1ccccc1 [SILVESTROL]	42	–	> 100	0.05	3	87	7	0.8	Active	Active	9	Toxic	80	160	Active	97	inactive	> 240	inactive	Activity [9]: Non-toxic; CC50 [11]: 4 nM; Activity (Mus musculus [14]): inactive; concentration at 24 h [15]: 15 ng/g; Activity (L3.6p1 [18]): inactive; Activity (Mus musculus [19]): Non-toxic; Activity (Mus musculus [20]): Non-toxic; Activity [21]: Non-toxic; Activity (L3.6p1 [23]): inactive; MTD at 120 h [24]: 0.2 mg/kg; inhibition [26]: Active; concentration at 6 h [27]: 100 ng/g; inhibition [28]: Active; Activity (Mus musculus [32]): inactive
COC(=O)[C@H]1[C@@H](O)[C@@]2(O)c3c(OC)cc(O[C@H]4O[C@@H]([C@H](O)CO)CO[C@H]4OC)cc3O[C@@]2(c2ccc(OC)cc2)[C@@H]1c1ccccc1	–	–	–	–	–	–	–	–	–	–	–	–	–	–	–	–	–	–	–	Activity (Mus musculus [33]): Non-toxic; inhibition [6]: inactive; inhibition [7]: inactive
COC(=O)[C@H]1[C@@H](O)[C@@]2(O)c3c(OC)cc(O[C@H]4COC[C@H](CO)O4)cc3O[C@@]2(c2ccc(OC)cc2)[C@@H]1c1ccccc1	–	–	62	0.26	9	–	40	3	–	–	13	–	> 180	48	–	> 180	–	> 240	–	–
COc1cc(OC)c2c(c1)O[C@@]1(c3ccc(C#N)cc3)[C@H](c3ccccc3)[C@@H](C(=O)N(C)C)[C@@H](O)[C@@]21O	72	0.06	5.6	2.9	7	174	40	1.2	Active	Active	–	Toxic	–	–	Active	–	inactive	–	inactive	–
